≈ marks a conversion by molar mass, not a printed value.
Columns and labels:
[1] = WHO-TDR: Cytotoxicity; assay type: toxicity, cell-based; conditions: human, MRC5 cells
Plasmodium falciparum K1 = test: WHO-TDR: Malaria; assay type: functional, organism-based, Homo sapiens; conditions: Erythrocyte
Method in brief: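 Whole-organism screen of a 10,000-compound diverse library from Life Chemicals, filtered for drug-likeness and reactive groups, against intra-erythrocytic Plasmodium falciparum K1 strain in human red blood cells. The assay followed previously published standard procedures, with a reference drug as positive control. Antiplasmodial potency is reported as IC50.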

Trypanosoma cruzi = test: WHO-TDR: Chagas disease; assay type: functional, organism-based, Homo sapiens; conditions: MRC5
Method in brief: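 Following previously published standard procedures, with a reference drug as positive control, a whole-organism assay was run on Trypanosoma cruzi Tulahuen CL2 beta-galactosidase strain amastigotes inside MRC-5SV2 human lung fibroblast host cells. The 10,000 compounds tested formed a diverse Life Chemicals library filtered for drug-likeness and reactive groups. Results are expressed as IC50 for antiparasitic potency.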

[2] = tested on: Trypanosoma brucei brucei; test: WHO-TDR: Human African Trypanosomiasis (HAT); assay type: functional, organism-based; conditions: Squib-427
Method in brief: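 Whole-organism screen of a 10,000-compound diverse library from Life Chemicals, filtered for drug-likeness and reactive groups, against bloodstream forms of Trypanosoma brucei Squib 427 strain. The assay followed previously published standard procedures, with reference drugs as positive controls. Antiparasitic potency is reported as IC50.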

Leishmania infantum = test: WHO-TDR: Leishmaniasis; assay type: functional, organism-based, Mus musculus; conditions: Macrophage
Method in brief: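 Whole-organism screen of a 10,000-compound diverse library from Life Chemicals, filtered for drug-likeness and reactive groups, against intracellular amastigotes of Leishmania infantum MHOM/MA(BE)/67 in murine peritoneal macrophage host cells. The assay followed previously published standard procedures, with a reference drug as positive control. Antiparasitic potency is reported as IC50.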

Schistosoma mansoni = test: WHO-TDR: Schistosomiasis; assay type: functional; parameters: concentration or dose not given beside the values
Method in brief: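 Percent inhibition and IC50 describe activity against whole Schistosoma mansoni worms of the Puerto Rican strain, tested as larvae and/or adults. The compounds screened were a diverse set of 10,000 from Life Chemicals, filtered for drug-likeness and reactive groups. Testing followed previously published standard procedures, with a reference drug as positive control.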

Onchocerca ochengi [3] = test: (§1) WHO-TDR: Onchocerciasis; assay type: functional; parameters: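 at 12.5 µM on microfilariae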
Method in brief: (§2)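 Percent inhibition and IC50 describe activity against microfilariae of Onchocerca ochengi or Onchocerca lienalis, used as animal-pathogen substitutes for the human parasite. The compounds tested made up a 10,000-member diverse library from Life Chemicals.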

Onchocerca ochengi [4] = test: as §1; assay type: functional; parameters: concentration or dose not given beside the values; method in brief: as §2; remark: listed apart in the source

SMILES	IC50 [1]	IC50 (Plasmodium falciparum K1)	IC50 (Trypanosoma cruzi)	IC50 [2]	IC50 (Leishmania infantum)	% Inhibition (Schistosoma mansoni)	% Inhibition (Onchocerca ochengi [3])	% Inhibition (Onchocerca ochengi [4])
CC(C)S(=O)(=O)Nc1ccc2c(c1)NC(=O)C(C)(C)CO2	> 9.37 µg/mL	3.66 µg/mL (≈ 11.7 µM)	3.93 µg/mL (≈ 12.6 µM)	6.82 µg/mL (≈ 21.8 µM)	> 9.37 µg/mL	0%	100%	0%
O=S(=O)(Nc1cccc(-c2nc3ccccc3s2)c1)c1ccc(Cl)s1	> 12.2 µg/mL	> 12.2 µg/mL	4.01 µg/mL (≈ 9.85 µM)	> 12.2 µg/mL	> 12.2 µg/mL	0%	100%	0%
O=C(CSc1ncc(-c2ccccc2)[nH]1)N1CCCc2ccccc21	> 10.5 µg/mL	> 10.5 µg/mL	> 10.5 µg/mL	> 10.5 µg/mL	> 10.5 µg/mL	0%	100%	0%
CC1CCCN(S(=O)(=O)c2ccc(C(=O)Nc3nnc(-c4ccno4)o3)cc2)C1 (stereo not drawn)	> 12.5 µg/mL	5.03 µg/mL (≈ 12 µM)	> 12.5 µg/mL	> 12.5 µg/mL	> 12.5 µg/mL	0%	100%	0%
CN1CCN(C(CNC(=O)c2c(F)cccc2F)c2ccsc2)CC1 (stereo not drawn)	> 11 µg/mL	> 11 µg/mL	0.406 µg/mL (≈ 1.11 µM)	> 11 µg/mL	> 11 µg/mL	0%	0%	0%
O=C1CC(CNS(=O)(=O)c2ccccc2F)CN1c1ccc(Cl)cc1 (stereo not drawn)	> 11.5 µg/mL	> 11.5 µg/mL	> 11.5 µg/mL	> 11.5 µg/mL	> 11.5 µg/mL	0%	100%	0%
COc1ccc(CCC(=O)NCC(c2ccsc2)N2CCc3ccccc3C2)cc1 (stereo not drawn)	> 12.6 µg/mL	6.14 µg/mL (≈ 14.6 µM)	4.15 µg/mL (≈ 9.87 µM)	4.13 µg/mL (≈ 9.83 µM)	> 12.6 µg/mL	0%	100%	0%
CC(C)c1cc(C(=O)NCC2CCCO2)nn1-c1nc2ccccc2s1 (stereo not drawn)	> 11.1 µg/mL	> 11.1 µg/mL	> 11.1 µg/mL	> 11.1 µg/mL	> 11.1 µg/mL	0%	100%	0%
Cc1ccc(N2CCn3c2nnc(C(=O)NCCC2=CCCCC2)c3=O)cc1	> 11.4 µg/mL	0.152 µg/mL (≈ 0.4 µM)	> 11.4 µg/mL	> 11.4 µg/mL	3.69 µg/mL (≈ 9.71 µM)	0%	0%	0%
O=C(Nc1nc(-c2ccncc2)cs1)C1CCCN(S(=O)(=O)c2ccc(Cl)s2)C1 (stereo not drawn)	> 14.1 µg/mL	6.68 µg/mL (≈ 14.2 µM)	0.243 µg/mL (≈ 0.518 µM)	4.5 µg/mL (≈ 9.6 µM)	4.55 µg/mL (≈ 9.71 µM)	0%	50%	0%
Cc1ccc(Cl)cc1S(=O)(=O)Nc1ccc2c(c1)NC(=O)C(C)(C)CO2	> 11.8 µg/mL	> 11.8 µg/mL	3.95 µg/mL (≈ 10 µM)	3.89 µg/mL (≈ 9.85 µM)	> 11.8 µg/mL	0%	100%	0%
O=C(CC1CCCCN1S(=O)(=O)c1ccc(Cl)cc1)NCCC1=CCCCC1 (stereo not drawn)	12.7 µg/mL (≈ 30 µM)	> 12.7 µg/mL	0.517 µg/mL (≈ 1.22 µM)	4.23 µg/mL (≈ 9.95 µM)	6.6 µg/mL (≈ 15.5 µM)	0%	0%	0%
CC1(C)COc2ccc(NS(=O)(=O)c3cccc4ccccc34)cc2NC1=O	> 11.9 µg/mL	> 11.9 µg/mL	> 11.9 µg/mL	6.16 µg/mL (≈ 15.5 µM)	> 11.9 µg/mL	0%	100%	0%
CN1CCc2cc(C(CNC(=O)COc3ccc(Cl)cc3Cl)N3CCCC3)ccc21 (stereo not drawn)	11.6 µg/mL (≈ 25.9 µM)	5.1 µg/mL (≈ 11.4 µM)	4.36 µg/mL (≈ 9.73 µM)	0.43 µg/mL (≈ 0.959 µM)	3.38 µg/mL (≈ 7.54 µM)	0%	50%	0%
CCOc1cccc2cc(-c3csc(NC(=O)c4sc5ccccc5c4Cl)n3)oc12	0.237 µg/mL (≈ 0.521 µM)	> 13.6 µg/mL	11.8 µg/mL (≈ 25.9 µM)	0.237 µg/mL (≈ 0.521 µM)	3.69 µg/mL (≈ 8.11 µM)	0%	0%	0%
CN1CCN(C(CNC(=O)CCc2ccccc2)c2ccsc2)CC1 (stereo not drawn)	> 10.7 µg/mL	> 10.7 µg/mL	0.498 µg/mL (≈ 1.39 µM)	> 10.7 µg/mL	> 10.7 µg/mL	0%	0%	0%
CCCN1C(=O)C(C)(C)COc2cc(NS(=O)(=O)c3c(C)c(C)cc(C)c3C)ccc21	> 13.3 µg/mL	> 13.3 µg/mL	3.55 µg/mL (≈ 7.99 µM)	4.27 µg/mL (≈ 9.6 µM)	> 13.3 µg/mL	0%	100%	0%
CCOC(=O)c1ccc(NC(=O)CC2CCCCN2S(=O)(=O)c2ccc(OC)cc2)cc1 (stereo not drawn)	2.03 µg/mL (≈ 4.4 µM)	> 13.8 µg/mL	0.449 µg/mL (≈ 0.975 µM)	4.53 µg/mL (≈ 9.83 µM)	> 13.8 µg/mL	0%	0%	0%
Cc1cc(=O)[nH]c(-n2nc(C)cc2NC(=O)c2ccccc2C(F)(F)F)n1	2.61 µg/mL (≈ 6.91 µM)	> 11.3 µg/mL	0.409 µg/mL (≈ 1.08 µM)	> 11.3 µg/mL	> 11.3 µg/mL	0%	0%	0%
NC(=O)c1cc(-c2ccccc2)sc1NC(=O)Cc1ccc2c(c1)OCO2	> 11.4 µg/mL	5.1 µg/mL (≈ 13.4 µM)	> 11.4 µg/mL	3.65 µg/mL (≈ 9.6 µM)	> 11.4 µg/mL	0%	100%	0%
O=C(Nc1ccc(F)cc1)Nc1nc(C(=O)N2CCN(c3ccccc3F)CC2)cs1	5.3 µg/mL (≈ 11.9 µM)	4.63 µg/mL (≈ 10.4 µM)	4.32 µg/mL (≈ 9.74 µM)	0.459 µg/mL (≈ 1.03 µM)	> 13.3 µg/mL	0%	0%	0%
CN1CCCc2cc(C(CNC(=O)c3cccs3)N3CCCCC3)ccc21 (stereo not drawn)	> 11.5 µg/mL	> 11.5 µg/mL	10.4 µg/mL (≈ 27.2 µM)	3.68 µg/mL (≈ 9.6 µM)	> 11.5 µg/mL	0%	100%	0%
NC(=O)c1cc(-c2ccccc2)sc1NC(=O)c1cc2ccccc2o1	> 10.9 µg/mL	> 10.9 µg/mL	> 10.9 µg/mL	> 10.9 µg/mL	> 10.9 µg/mL	0%	100%	0%
NC(=O)c1cc(-c2ccccc2)sc1NC(=O)C1COc2ccccc2O1 (stereo not drawn)	1.92 µg/mL (≈ 5.04 µM)	5.78 µg/mL (≈ 15.2 µM)	3.4 µg/mL (≈ 8.93 µM)	3.65 µg/mL (≈ 9.6 µM)	> 11.4 µg/mL	25%	100%	0%
Cc1cc(=O)n2c(n1)SCC2CC(=O)NCCC(c1ccccc1)c1ccccc1 (stereo not drawn)	> 12.6 µg/mL	6.43 µg/mL (≈ 15.3 µM)	> 12.6 µg/mL	4.07 µg/mL (≈ 9.71 µM)	> 12.6 µg/mL	0%	100%	0%
O=C(COc1ccc(F)cc1)NCC(c1ccsc1)N1CCc2ccccc2C1 (stereo not drawn)	> 12.3 µg/mL	> 12.3 µg/mL	3.73 µg/mL (≈ 9.09 µM)	4.19 µg/mL (≈ 10.2 µM)	> 12.3 µg/mL	0%	100%	0%

From ChEMBL document CHEMBL2093137, “WHO-TDR NTD Screening”
